Results from ChEMBL document CHEMBL3352265, “Potentially bioactive organotin(IV) compounds: synthesis, characterization, in vitro bioactivities and interaction with SS-DNA” (Eur J Med Chem, 2014).
Values after ≈ are worked out from the molar mass of the structure shown. Active and inactive are the calls of the source. The rule behind the calls is not given here.

Legend:
Escherichia coli [1] = assay: Antibacterial activity against Escherichia coli ATCC 15224 at 40 mg/mL after 24 hrs by disc diffusion method; type: functional; settings: ATCC 15224, 24 h, read-out: DIZ
Outline: (§1)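 Disc diffusion. Strains grown in nutrient broth at 37 °C for 24 h. 1% culture (about 10^6 CFU/mL) mixed into nutrient agar at 45 °C and poured. 4 mm paper discs received compound at 40 mg/mL stock in DMSO; final concentrations tested were […]. DMSO served as negative control, roxithromycin and cefixime as positive controls. Triplicate plates incubated at 37 °C for 24 h. Complete-inhibition zone diameter (mm) recorded as the mean of 3.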

Staphylococcus aureus [2] = assay: Antibacterial activity against Staphylococcus aureus ATCC 6538 at 40 mg/mL after 24 hrs by disc diffusion method; type: functional; settings: ATCC 6538, 24 h, read-out: DIZ; outline: as §1
Klebsiella aerogenes = assay: Antibacterial activity against Enterobacter aerogenes ATCC 13048 at 40 mg/mL after 24 hrs by disc diffusion method; type: functional; settings: ATCC 13048, 24 h, read-out: DIZ; outline: as §1
Salmonella typhimurium [3] = assay: Antibacterial activity against Salmonella typhimurium ATCC 14028 at 40 mg/mL after 24 hrs by disc diffusion method; type: functional, Salmonella enterica subsp. enterica serovar Typhimurium; settings: Salmonella enterica, ATCC 14028, 24 h; read-out: DIZ; outline: as §1
[4] = test system: Bordetella bronchiseptica; assay: Antibacterial activity against Bordetella bronchiseptica ATCC 4617 at 40 mg/mL after 24 hrs by disc diffusion method; type: functional; settings: ATCC 4617, 24 h, read-out: DIZ; outline: as §1
Bacillus spizizenii [5] = assay: Antibacterial activity against Bacillus subtilis ATCC 6633 at 40 mg/mL after 24 hrs by disc diffusion method; type: functional; settings: ATCC 6633, 24 h, read-out: DIZ; outline: as §1
Escherichia coli [6] = assay: Antibacterial activity against Escherichia coli ATCC 15224 after 18 hrs by microdilution method; type: functional; settings: ATCC 15224, 18 h
Outline: (§2)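 Broth microdilution. Twofold dilutions in culture broth at […]. Each well inoculated with bacterial suspension (10^8 CFU/mL, about 10^5 CFU/well). Sterility control and growth control (broth plus DMSO) included. Incubated at 36 °C for 18 h, in triplicate. MIC taken as the lowest concentration inhibiting growth, given in micrograms per mL.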

Staphylococcus aureus [7] = assay: Antibacterial activity against Staphylococcus aureus ATCC 6538 after 18 hrs by microdilution method; type: functional; settings: ATCC 6538, 18 h; outline: as §2
Salmonella typhimurium [8] = assay: Antibacterial activity against Salmonella typhimurium ATCC 14028 after 18 hrs by microdilution method; type: functional, Salmonella enterica subsp. enterica serovar Typhimurium; settings: Salmonella enterica, ATCC 14028, 18 h; outline: as §2
[9] = test system: Bordetella bronchiseptica; assay: Antibacterial activity against Bordetella bronchiseptica ATCC 4617 after 18 hrs by microdilution method; type: functional; settings: ATCC 4617, 18 h; outline: as §2
Bacillus spizizenii [10] = assay: Antibacterial activity against Bacillus subtilis ATCC 6633 after 18 hrs by microdilution method; type: functional; settings: ATCC 6633, 18 h; outline: as §2
Aspergillus niger = assay: Antifungal activity against Aspergillus niger FCBP 0198 at 40 mg/mL after 7 days by disc diffusion method; type: functional; settings: FCBP 0198, 168 h, read-out: DIZ
Outline: (§3)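 Disc diffusion on SDA. Fungi cultured at 28 °C for 24 h. 4 mm discs received compound at 40 mg/mL stock in DMSO. DMSO served as negative control, terbinafine as positive control. Plates incubated at 28 °C for 7 days. Growth diameter (mm) measured and inhibition calculated against the negative control. MIC taken as the lowest concentration with no growth.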

Aspergillus fumigatus = assay: Antifungal activity against Aspergillus fumigatus FCBP 66 at 40 mg/mL after 7 days by disc diffusion method; type: functional; settings: FCBP 66, 168 h, read-out: DIZ; outline: as §3
Aspergillus flavus = assay: Antifungal activity against Aspergillus flavus FCBP 0064 at 40 mg/mL after 7 days by disc diffusion method; type: functional; settings: FCBP 0064, 168 h, read-out: DIZ; outline: as §3
Mucor = assay: Antifungal activity against Mucor FCBP 0400 at 40 mg/mL after 7 days by disc diffusion method; type: functional; settings: FCBP 0400, 168 h, read-out: DIZ; outline: as §3
Artemia salina = assay: Cytotoxicity in brine shrimp assessed as mortality after 24 hrs; type: functional; settings: read-out: LD50 (the source's name)
[11] = test system: Agrobacterium tumefaciens; assay: Antitumor activity against Agrobacterium tumefaciens -induced tumor at 1000 ug/ml after 21 days by potato disc bioassay technique; type: functional
Outline: (§4)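 Potato disc assay with 48 h culture of A. tumefaciens At-10. Inoculum contained compound at […]. Red-skinned potatoes sterilized in 0.1% HgCl2; 8 mm × 4 mm discs placed ten per 1.5% agar plate, […] each. Incubated at 28 °C in the dark for 21 days, in triplicate. Discs stained with Lugol's and tumors counted. Percent inhibition calculated against the negative control.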

[12] = test system: Agrobacterium tumefaciens; assay: Antitumor activity against Agrobacterium tumefaciens -induced tumor at 100 ug/ml after 21 days by potato disc bioassay technique; type: functional; outline: as §4
[13] = test system: Agrobacterium tumefaciens; assay: Antitumor activity against Agrobacterium tumefaciens -induced tumor at 10 ug/ml after 21 days by potato disc bioassay technique; type: functional; outline: as §4
[14] = test system: Agrobacterium tumefaciens; assay: Antitumor activity against Agrobacterium tumefaciens -induced tumor after 21 days by potato disc bioassay technique; type: functional, organism-based; settings: 504 h; outline: as §4
Escherichia coli [15] = assay: Induction of Escherichia coli pBR322 DNA damage assessed as open circular form at 1000 ug/ml after 60 mins by gel electrophoresis
Escherichia coli [16] = assay: Induction of Escherichia coli pBR322 DNA damage assessed as open circular form at 100 ug/ml after 60 mins by gel electrophoresis
Escherichia coli [17] = assay: Induction of Escherichia coli pBR322 DNA damage assessed as open circular form at 10 ug/ml after 60 mins by gel electrophoresis
Escherichia coli [18] = assay: Induction of Escherichia coli pBR322 DNA damage assessed as open circular form at 1 ug/ml after 60 mins by gel electrophoresis
Leishmania major = assay: Antileishmanial activity against Leishmania major kwh 23 after 72 hrs using neobar counting by microscopy; type: functional, organism-based; settings: kwh 23, 72 h
Outline: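 Leishmania major promastigotes grown 7 days at 24 °C in medium 199 with 10% FBS. Samples as 10,000 ppm DMSO stocks, added to reach 200 ppm in the first row and serially diluted in 96-well plates, DMSO kept <5%. DMSO negative and amphotericin B positive controls. Incubated 72 h at 24 °C. Mortality counted in a counting chamber by light microscopy. Run 3 times. IC50 is the concentration giving 50% parasite reduction.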

## COc1ccccc1NC(=O)CCC(=O)O
Escherichia coli [1]
  zone of inhibition at 40000 µg/mL: 16 mm
Staphylococcus aureus [2]
  zone of inhibition at 40000 µg/mL: 11 mm
Klebsiella aerogenes
  zone of inhibition at 40000 µg/mL: 0 mm
Salmonella typhimurium [3]
  zone of inhibition at 40000 µg/mL: 8 mm
[4]
  zone of inhibition at 40000 µg/mL: 9 mm
Bacillus spizizenii [5]
  zone of inhibition at 40000 µg/mL: 10 mm
Escherichia coli [6]
  MIC: 100 µg/mL (≈ 448 µM)
Staphylococcus aureus [7]
  MIC: 100 µg/mL (≈ 448 µM)
Salmonella typhimurium [8]
  MIC: 200 µg/mL (≈ 896 µM)
[9]
  MIC: 200 µg/mL (≈ 896 µM)
Bacillus spizizenii [10]
  MIC: 200 µg/mL (≈ 896 µM)
Aspergillus niger
  zone of inhibition at 40000 µg/mL: 0 mm
Aspergillus fumigatus
  zone of inhibition at 40000 µg/mL: 0 mm
Aspergillus flavus
  zone of inhibition at 40000 µg/mL: 0 mm
Mucor
  zone of inhibition at 40000 µg/mL: 0 mm
Artemia salina
  LC50: 192 µg/mL (≈ 861 µM)
[11]
  Activity: 62.64%
[12]
  Activity: 31.14%
[13]
  Activity: 5.63%
[14]
  IC50: 410 µg/mL (≈ 1840 µM)
Escherichia coli [15]
  Activity: inactive
Escherichia coli [16]
  Activity: inactive
Escherichia coli [17]
  Activity: inactive
Escherichia coli [18]
  Activity: inactive
Leishmania major
  IC50: 0.00342 µg/mL (≈ 0.0153 µM)
